CSC inhib = cancer stem cell viability inhibitors, primary screen, luminescence | cancer stem cell-like cells viability | inhibition, % at 7.5 µM | 300,000 tested, 1.1% active | AID 2717, 2010; in the data active = inhibition above about 75%; inconclusive = no clear call, values can overlap the other calls; tested in HMLE shEcad cells
T cruzi inh = inhibitors of intracellular T. cruzi growth, primary screen, luminescence, NIH3T3 host cells | T. cruzi beta-gal in NIH3T3, 90 h | inhibition, % (test concentration not listed) | 300,000 tested, 1.4% active | AID 1885, 2009;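 active = mean inhibition across valid replicates above about 55%, limit read from the data; inconclusive = mean below that limit but half or more replicates reach it; inactive = mean below it, under half of replicates reach it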;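 note: signal also drops with host cell toxicity which is not excluded here; 0% = plate median of DMSO wells and 100% = zero luminescence signal; higher percent means less beta-gal luminescence so fewer parasites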
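Read-out: Parasite load inhibition, % | Test system: Mouse NIH/3T3 fibroblasts infected with β-gal-expressing T. cruzi Tulahuen C4 | Amount: 5,000 cells/well | Medium: DMEM, 2% fetal bovine serum | Signal: GalScreen β-gal luminescence, detergent lysis, 60 min | Timing: 3 h attach, ≥90 h co-culture | Also added: Tulahuen C4 trypomastigotes, 5000/well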
GRIN3A LBD mod = binders of NR3A ligand-binding domain, primary screen, biophysical, differential scanning fluorimetry, uHTS | Glutamate receptor ionotropic, NMDA 3A (GRIN3A) ligand-binding domain | NR3A LBD differential scanning fluorimetry, Tm shift; 0% = protein alone, 100% = glycine-bound protein | Tm shift relative to glycine control, % at 25 µM | 340,000 tested, 2.5% active;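 active = melting temperature shift of at least 10% of the positive control shift, at one fixed dose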
CHOP inh = inhibitors of CHOP promoter induction, primary screen, cell-based, unfolded protein response, luciferase reporter | inhibition, % at 10 µM | CHO-K1 CHOP-promoter luciferase, tunicamycin-induced, 15-18 h | 220,000 tested, 3.8% active;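 active = compounds that reduced the stress-induced luciferase reporter signal by more than about 70% of percent inhibition, limit read from the data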;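 note: 0% = tunicamycin plus vehicle and 100% = wells without tunicamycin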
Beta apoptosis = inhibitors of cytokine-induced beta cell apoptosis, primary screen, luminescence; INS-1E cytokine-induced death, ATP luminescence, 48 h; percent of positive-control rescue, neutral wells zero; protection from apoptosis, % (test concentration not listed); 300,000 tested, 0.8% active; AID 435005, 2010;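 active = Every replicate reaches about 75%, or at least half do and their mean reaches it too, limit read from the data; inconclusive = At least half of replicates reach the limit but their mean does not; inactive = Under half of replicates reach the limit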;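 note: 0% = cytokine-treated negative control wells and 100% = positive control rescue; higher means more ATP so stronger rescue from cytokine killing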
PREPL inh = PREPL enzyme inhibitors, primary screen, biochemical, fluorescence polarization; Prolyl endopeptidase-like (Homo sapiens), Q4J6C6; recombinant PREPL, fluorescence polarization activity-based probe; inhibition, % at 5.96 µM; 320,000 tested, 0.68% active; AID 2751, 2010; in the data active = inhibition above about 43%;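 note: 0% = enzyme with DMSO and 100% = wells lacking enzyme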
Target sequence (Q4J6C6 whole entry, looked up): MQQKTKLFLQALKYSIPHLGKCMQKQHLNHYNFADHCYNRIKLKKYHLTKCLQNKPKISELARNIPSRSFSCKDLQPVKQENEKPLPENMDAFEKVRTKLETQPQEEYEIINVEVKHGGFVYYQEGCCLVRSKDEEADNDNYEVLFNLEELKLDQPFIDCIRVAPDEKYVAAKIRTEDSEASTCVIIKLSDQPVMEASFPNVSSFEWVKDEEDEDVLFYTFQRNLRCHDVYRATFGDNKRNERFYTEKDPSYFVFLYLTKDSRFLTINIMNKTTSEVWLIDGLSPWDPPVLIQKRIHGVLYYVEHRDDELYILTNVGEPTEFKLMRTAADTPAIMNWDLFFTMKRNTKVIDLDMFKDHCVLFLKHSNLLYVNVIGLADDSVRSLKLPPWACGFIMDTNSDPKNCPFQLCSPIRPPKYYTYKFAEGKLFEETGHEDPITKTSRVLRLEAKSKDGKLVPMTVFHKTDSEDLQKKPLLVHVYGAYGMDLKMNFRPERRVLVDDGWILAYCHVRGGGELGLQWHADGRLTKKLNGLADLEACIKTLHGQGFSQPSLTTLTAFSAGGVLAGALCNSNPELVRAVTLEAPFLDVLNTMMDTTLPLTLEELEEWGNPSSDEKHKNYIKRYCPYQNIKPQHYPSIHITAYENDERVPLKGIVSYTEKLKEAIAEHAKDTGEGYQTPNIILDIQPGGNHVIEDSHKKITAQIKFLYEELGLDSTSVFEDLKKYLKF
CHOP inh conf = retest of CHOP induction inhibitors, confirmation, cell-based. shares compounds with CHOP inh. CHO-CHOP promoter luciferase reporter, tunicamycin-induced, luminescence. inhibition, % at 10 µM. 2,100 tested, 45% active;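 active = mean of three repeat readings of reporter signal inhibition above a set limit, cut at about 70% in these data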;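 note: 0% = tunicamycin plus vehicle and 100% = wells lacking tunicamycin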
Starred values were filed as active, the others as inactive; ? = inconclusive; / = no result shown. Compounds with a hit are over-represented: about 6.7% of the library has one in this group of screens.

SMILES	CSC inhib	T cruzi inh	GRIN3A LBD mod	CHOP inh	Beta apoptosis	PREPL inh	CHOP inh conf
CC(C)(C)c1ccc(C(=O)N/N=C/c2ccccn2)cc1	26	12	0	/	10	6	/
Cc1ccc2nc(NC(=O)CN(C)S(=O)(=O)c3ccc(Br)s3)sc2c1	51	47	9	102*	1	-28	24
O=S(=O)(Cc1ccccc1)NCCc1cccc(Cl)c1	/	-1	-3	/	/	/	/
COc1ccc(OC)c(/C=C/c2ccnc3ccccc23)c1	/	/	-1	/	/	/	/
CCCCOC(=O)c1ccc(NC(=O)c2ccoc2C)cc1	21	-3	-8	101*	16	0	47
CC(C)CCNC(=O)C(=O)NCCC1=CCCCC1	8	-6	-1	29	-8	7	/
O=C(Cn1cnc2ccccc2c1=O)c1cccs1	-9	0	1	28	-1	-3	/
Cc1cccc(CCNCc2c(C(=O)O)c(C)n(-c3ccccc3)c2C)c1	-1	2	1	/	-3	15	/
COc1ccc(-n2c(N)c(C(=O)NCc3ccco3)c3nc4ccccc4nc32)cc1OC	2	16	1	104*	-2	1	34
Cc1ccccc1-c1ncc(CN2CCN(C3CCCC3)C(CCO)C2)cn1 (centres undefined)	5	7	1	11	-1	20	/
CC(C)C(=O)N1CCC(CN=Cc2c(O)n(C3CCCCC3)c(=O)n(C3CCCCC3)c2=O)CC1	/	/	0	104*	/	/	118*
CCNC(=O)C1OC(n2cnc3c(NCc4ccccc4)ncnc32)C(O)C1O (centres undefined)	/	/	/	-7	/	/	/
O=C(c1ccco1)N1CCN(c2c(-c3ccccc3)c3cc(Cl)ccc3[nH]c2=O)CC1	-4	-7	-18	97*	/	25	115*
CCCCc1ccc(Nc2nc(CCC)cc(=O)[nH]2)cc1	102*	-5	1	107*	34	16	98*
CCCCNC(=O)c1ccc(Cn2c(=S)[nH]c3c([nH]c4ccc(OC)cc43)c2=O)cc1	140*	-3	5	105*	101*	7	16
COc1ccccc1CNC(=O)c1c(N)n(CCCN2CCOCC2)c2nc3ccccc3nc12	/	18	-2	96*	/	/	40
Nc1c(C(=O)Nc2nc3ccccc3s2)sc2nc(-c3cccs3)ccc12	22	52	28*	102*	-10	10	82*
CCN(c1cccc(C)c1)S(=O)(=O)c1cccc2nsnc12	5	1	-1	10	-5	-5	/
Cc1ccc(NC(=O)COc2ncnc3c(Cl)cc(Cl)cc23)cc1[N+](=O)[O-]	4	13	1	104*	3	2	4
COC(=O)CS(=O)(=O)c1nnc([C@H](Cc2ccccc2)NC(=O)OC(C)(C)C)o1	91*	4	0	111*	35	0	94*
COC(=O)C1CCN(C(=O)COC(=O)c2oc3ccc(OC)cc3c2C)CC1	-3	-16	0	/	/	-7	/
CCCC(=O)Nc1cc(-c2nn(C)c(=O)c3ccccc23)ccc1N1CCCCC1	43	29	-1	/	13	13	/
N#C/C(=C\c1cccc(NC(=O)c2ccccc2Cl)c1)C(=O)NCCc1ccccc1	-8	-44	1	-25	2	-3	/
Cc1ccc(N=Cc2c(O)n(-c3ccc4c(c3)OCO4)c(=O)c3ccccc23)cc1	22	-7	0	102*	59	0	-145
Cc1ccc2nc(Nc3ccc4[nH]c(=O)[nH]c4c3)c(-n3nc(C)cc3C)nc2c1	27	30	-12	104*	-7	11	114*
SMILES	CSC inhib	T cruzi inh	GRIN3A LBD mod	CHOP inh	Beta apoptosis	PREPL inh	CHOP inh conf
CCCOc1c(Cl)cc(/C=N/O)cc1OCC	15	14	-1	102*	-5	-10	-21
O=C(NCCc1ccncc1)Nc1ccc(Cl)cc1	2	7	-4	5	1	5	/
COc1ccc2c(c1)CC/C(=C\Nc1ccc3c(c1)OCO3)C2=O	44	4	2	-10	3	37	/
O=c1[nH]c(=S)[nH]c2nccnc12	/	/	-1	/	/	/	/
COc1ccc(N(CC(=O)N2CCN(C)CC2)S(=O)(=O)c2cc(C)ccc2OC)cc1Cl	-15	-11	0	/	0	-2	/
CN1CCN(/N=C/c2ccc(N(c3ccccc3)c3ccccc3)cc2)CC1	86*	30	-1	105*	2	15	-17
O=C(NCc1ccon1)C1CCC(=O)N(CCc2ccc(Cl)cc2)C1 (centres undefined)	-1	-6	0	/	-8	4	/
C=C(C)COc1ccc(-c2[nH]ncc2-c2ccccc2)c(O)c1	-13	-20	2	102*	0	7	24
S=c1[nH]nc(C2CCCCC2)n1/N=C/C=C/c1ccccc1	-2	20	-3	105*	-4	21	106*
Fc1cccc(CCN2CCNC[C@@H]2Cc2ccccc2)c1	-7	14	-4	/	6	27	/
COc1ccccc1C(=O)Oc1ccc(C(C)C)cc1	-7	-7	5	99*	-1	5	118*
Cc1cc(C)cc(Oc2ccccc2C=O)c1	12	-2	1	99*	-10	1	18
CC(=O)Nc1ccc(Nc2nc(-c3cc4ccccc4oc3=O)cs2)cc1	/	17	4	/	/	/	/
O=S(=O)(NCC(Nc1ccc(Cl)cc1)c1ccccc1)c1ccccc1 (centres undefined)	63	8	23*	99*	7	-2	22
CC(C)OCCCNC(=O)c1cccc2c1C(=O)c1ccc(Cl)cc1S2(=O)=O	-19	/	1	/	1	4	/
O=C(Cn1ncc(Cl)c(Cl)c1=O)N1CCN(S(=O)(=O)c2ccc3ccccc3c2)CC1	102*	51	-1	99*	14	18	-25
Cc1ccc(CNC(=O)CCC2CCCN(Cc3cccc4c3OCO4)C2)o1 (centres undefined)	8	52	1	10	-3	21	/
